In ChEMBL document CHEMBL1143102, “Synthesis, radiofluorination, and in vitro evaluation of pyrazolo[1,5-a]pyridine-based dopamine D4 receptor ligands: discovery of an inverse agonist radioligand for PET” (J Med Chem, 2008):

Columns and labels:
[1] = Lipophilicity, log D at pH 7.4; format: physicochemical; settings: buffer
How it was run: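 Shake-flask partition of about 25 kBq 18F-labeled compound between 1-octanol and PBS pH 7.4, mixed 3 min at room temperature and centrifuged. Triplicate 100 µL samples of each phase are gamma-counted. log D7.4 = log(cpm octanol/cpm buffer), from 2–3 independent experiments in triplicate, mean ± SD.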

[2] = Stability in human serum at 37 degC after 90 mins; format: ADME, cell-free; settings: read-out: Stability
How it was run: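 PBS-formulated 18F-labeled compound (20 µL, 250 MBq/mL) is added to 200 µL human serum and incubated at 37 °C for up to 90 min. The percentage of intact radioligand is reported.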

[3] = Displacement of [3H]spiperone from cloned human dopamine D4.4 receptor expressed in CHO cells; format: cell-based
[4] = biological target: 5-hydroxytryptamine receptor 2A (Sus scrofa, UniProt P50129); experiment: Displacement of [3H]ketanserin from 5HT2 receptor in pig cortical membranes; format: cell membranes
How it was run: (§1)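 Competition binding on porcine cortical membranes. Radioligands, each at 0.5 nM final: [3H]8-OH-DPAT for 5-HT1A, [3H]ketanserin for 5-HT2, [3H]prazosin for α1.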

D(1A) dopamine receptor = D(1A) dopamine receptor (Sus scrofa, UniProt P50130); experiment: Displacement of [3H][…] from dopamine D1 receptor in pig striatal membrane; format: cell membranes, Striatum
D(2) dopamine receptor [5] = biological target: T1, D(2) dopamine receptor (Homo sapiens, UniProt P14416); experiment: Displacement of [3H]spiperone from cloned human dopamine D2L receptor expressed in CHO cells; format: cell-based
[6] = Displacement of [3H]prazosin from adrenergic alpha1 receptor in pig cortical membranes; format: cell membranes, Sus scrofa; how it was run: as §1
D(2) dopamine receptor [7] = biological target: T1, D(2) dopamine receptor; experiment: Displacement of [3H]spiperone from cloned human dopamine D2S receptor expressed in CHO cells; format: cell-based
[8] = Displacement of [3H]8-OH-DPAT from 5HT1A receptor in pig cortical membranes; format: cell membranes, Sus scrofa; how it was run: as §1
D(3) dopamine receptor = D(3) dopamine receptor (Homo sapiens, UniProt P35462); experiment: Displacement of [3H]spiperone from cloned human dopamine D3 receptor expressed in CHO cells; format: cell-based
[9] = biological target: T2, D(4) dopamine receptor (Rattus norvegicus) (UniProt P30729); experiment: Displacement of 2-[4-(2-(2-[18F]fluoroethoxy)phenyl)piperazin-1-ylmethyl]pyrazolo[1,5-alpha]pyridine from dopamine D4 receptor in Sprague-Dawley rat brain
T2 sequence (whole entry): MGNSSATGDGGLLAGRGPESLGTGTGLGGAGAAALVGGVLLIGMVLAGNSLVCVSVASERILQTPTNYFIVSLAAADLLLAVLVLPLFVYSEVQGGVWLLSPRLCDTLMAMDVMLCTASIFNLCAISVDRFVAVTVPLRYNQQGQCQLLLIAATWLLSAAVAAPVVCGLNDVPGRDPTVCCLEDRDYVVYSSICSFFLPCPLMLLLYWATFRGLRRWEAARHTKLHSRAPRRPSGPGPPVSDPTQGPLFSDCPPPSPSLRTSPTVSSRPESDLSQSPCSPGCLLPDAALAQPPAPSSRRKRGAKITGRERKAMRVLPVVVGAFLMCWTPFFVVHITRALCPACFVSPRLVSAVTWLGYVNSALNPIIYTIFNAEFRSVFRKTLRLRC
How it was run: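 In vitro autoradiography on 20 µm coronal brain cryosections from female Sprague–Dawley rats. Sections are preincubated 2 × 5 min, then incubated 60 min at room temperature with 110 kBq/mL [18F] radioligand, ± competitor (1 µM). Buffer: Tris-HCl, NaCl, EDTA, MgCl2 pH 7.4, with 0.5 µM DTG and 0.1 µM pindolol. Sections are washed cold, imaged by real-time autoradiography, and ROI intensities (cpm/mm2) are defined by HE counterstaining.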

Homo sapiens [10] = species on record: Homo sapiens; experiment: Selectivity for human dopamine D4.4 receptor over human dopamine D2L receptor
[11] = Agonist activity at rat dopamine D4.2 receptor expressed in CHO10001A cells assessed as incorporation of [3H]thymidine; format: functional, cell-based
Homo sapiens [12] = species on record: Homo sapiens; experiment: Selectivity for human dopamine D4.4 receptor over human dopamine D3 receptor
Homo sapiens [13] = species on record: Homo sapiens; experiment: Selectivity for human dopamine D4.4 receptor over human dopamine D2S receptor
[14] = Agonist activity at rat dopamine D4.2 receptor expressed in CHO10001A cells assessed as incorporation of [3H]thymidine relative to quinpirole; format: functional

D(3) dopamine receptor, sequence (P35462 whole entry): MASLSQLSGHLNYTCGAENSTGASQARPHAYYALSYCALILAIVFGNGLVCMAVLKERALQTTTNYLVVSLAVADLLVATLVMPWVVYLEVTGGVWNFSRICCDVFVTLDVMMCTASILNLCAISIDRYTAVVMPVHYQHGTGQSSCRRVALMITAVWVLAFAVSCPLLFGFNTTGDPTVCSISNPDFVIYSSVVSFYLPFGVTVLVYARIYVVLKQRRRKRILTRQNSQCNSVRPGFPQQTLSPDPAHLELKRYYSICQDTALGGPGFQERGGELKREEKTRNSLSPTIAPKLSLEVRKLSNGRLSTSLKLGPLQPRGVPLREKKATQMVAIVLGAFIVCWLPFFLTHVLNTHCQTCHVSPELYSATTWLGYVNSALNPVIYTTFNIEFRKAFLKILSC
D(1A) dopamine receptor, sequence (P50130 whole entry): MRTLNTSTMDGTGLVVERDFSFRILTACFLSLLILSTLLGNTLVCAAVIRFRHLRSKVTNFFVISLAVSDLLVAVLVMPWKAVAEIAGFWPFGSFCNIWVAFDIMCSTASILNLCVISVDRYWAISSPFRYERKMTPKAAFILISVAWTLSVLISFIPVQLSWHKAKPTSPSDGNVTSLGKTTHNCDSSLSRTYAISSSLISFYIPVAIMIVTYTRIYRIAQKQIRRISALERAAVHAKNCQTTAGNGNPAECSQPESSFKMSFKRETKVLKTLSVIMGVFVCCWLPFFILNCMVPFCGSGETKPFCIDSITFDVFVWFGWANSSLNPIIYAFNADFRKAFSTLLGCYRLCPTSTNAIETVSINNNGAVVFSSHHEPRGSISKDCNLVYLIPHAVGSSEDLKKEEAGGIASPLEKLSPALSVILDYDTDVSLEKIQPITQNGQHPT
T1 sequence (P14416 whole entry): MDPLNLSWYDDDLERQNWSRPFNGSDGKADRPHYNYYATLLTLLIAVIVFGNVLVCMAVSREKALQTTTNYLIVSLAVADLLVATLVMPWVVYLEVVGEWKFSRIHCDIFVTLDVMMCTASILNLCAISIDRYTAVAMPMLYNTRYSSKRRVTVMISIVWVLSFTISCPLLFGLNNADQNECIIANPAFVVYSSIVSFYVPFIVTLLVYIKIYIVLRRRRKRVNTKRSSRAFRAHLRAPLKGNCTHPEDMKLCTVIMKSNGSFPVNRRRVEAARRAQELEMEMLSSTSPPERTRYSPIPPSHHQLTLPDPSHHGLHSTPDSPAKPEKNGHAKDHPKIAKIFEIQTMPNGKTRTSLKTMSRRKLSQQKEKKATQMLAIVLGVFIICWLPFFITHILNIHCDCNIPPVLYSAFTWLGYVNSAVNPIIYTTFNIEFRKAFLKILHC
5-hydroxytryptamine receptor 2A, sequence (P50129 whole entry): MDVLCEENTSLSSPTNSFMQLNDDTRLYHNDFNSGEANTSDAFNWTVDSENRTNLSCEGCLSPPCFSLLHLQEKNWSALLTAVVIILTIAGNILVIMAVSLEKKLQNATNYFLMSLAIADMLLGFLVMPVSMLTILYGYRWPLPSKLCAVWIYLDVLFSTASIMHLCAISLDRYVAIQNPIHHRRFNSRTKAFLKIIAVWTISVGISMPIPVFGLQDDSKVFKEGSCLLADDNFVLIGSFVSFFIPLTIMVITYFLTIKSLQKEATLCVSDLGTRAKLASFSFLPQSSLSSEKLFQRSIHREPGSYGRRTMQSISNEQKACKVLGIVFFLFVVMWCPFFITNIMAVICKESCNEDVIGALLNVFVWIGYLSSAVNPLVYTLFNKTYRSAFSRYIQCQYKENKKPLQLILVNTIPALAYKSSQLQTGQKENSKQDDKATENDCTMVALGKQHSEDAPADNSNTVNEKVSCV

Compound | logD [1] | remaining at 1.5 h [2] [%] | Ki [4] [nM] | Ki (D(1A) dopamine receptor) [nM] | Ki (D(2) dopamine receptor [5]) [nM] | Ki [6] [nM] | Ki (D(2) dopamine receptor [7]) [nM] | Ki [8] [nM] | Ki (D(3) dopamine receptor) [nM] | Activity [9] [%] | Ratio Ki (Homo sapiens [10]) | EC50 [11] [nM] | Ratio Ki (Homo sapiens [12]) | Ratio Ki (Homo sapiens [13]) | Ki [3] [nM] | Efficacy [14] [%]
[18F]CCOc1ccc(N2CCN(Cc3cc4ccccn4n3)CC2)cc1 | 1.99 | > 99 | – | – | – | – | – | – | – | – | – | – | – | – | – | –
Brc1cccc(N2CCN(Cc3cc4ccccn4n3)CC2)n1 | – | – | 4400 | 18000 | 880 | 240 | 550 | 360 | 930 | – | – | – | – | – | 7.9 | –
FCCOc1ccccc1N1CCN(Cc2cc3ccccn3n2)CC1 | – | – | 13000 | 4800 | 46 | 40 | 79 | 5700 | 940 | – | 35 | 0.8 | 723 | 61 | 1.3 | 49
FCCOc1ccccc1N1CCN(Cc2cnn3ccccc23)CC1 | – | – | 2900 | 2500 | 150 | 5.4 | 180 | 120 | 320 | – | – | 1 | – | – | 1.6 | 71
Fc1cccc(N2CCN(Cc3cc4ccccn4n3)CC2)n1 | – | – | 9700 | 30000 | 3400 | 910 | 1700 | 1200 | 3400 | – | 142 | – | 142 | 71 | 24 | –
[18F]CCOc1ccc(N2CCN(Cc3cnn4ccccc34)CC2)cc1 | 2.12 | > 96 | – | – | – | – | – | – | – | – | – | – | – | – | – | –
[18F]c1cccc(N2CCN(Cc3cnn4ccccc34)CC2)n1 | 1.98 | > 98 | – | – | – | – | – | – | – | – | – | – | – | – | – | –
CCCN1CCC[C@@H]2Cc3n[nH]cc3C[C@H]21 [QUINPIROLE] | – | – | – | – | – | – | – | – | – | – | – | 7.1 | – | – | – | –
FCCOc1ccc(N2CCN(Cc3cnn4ccccc34)CC2)cc1 | – | – | 14000 | 33000 | 66000 | 4500 | 79000 | 13000 | 8700 | – | 2360 | 18 | 311 | 2820 | 28 | -41
Fc1cccc(N2CCN(Cc3cnn4ccccc34)CC2)n1 | – | – | 5400 | 7300 | 330 | 87 | 220 | 290 | 590 | – | 38 | – | 67 | 25 | 8.8 | –
[18F]c1cccc(N2CCN(Cc3cc4ccccn4n3)CC2)n1 | 1.78 | > 99 | – | – | – | – | – | – | – | – | – | – | – | – | – | –
Brc1cccc(N2CCN(Cc3cnn4ccccc34)CC2)n1 | – | – | 1200 | 3900 | 210 | 21 | 150 | 120 | 410 | – | – | – | – | – | 2.6 | –

More lines, main results first:

logD [1] | remaining at 1.5 h [2] [%] | Ki [4] [nM] | Ki (D(1A) dopamine receptor) [nM] | Ki (D(2) dopamine receptor [5]) [nM] | Ki [6] [nM] | Ki (D(2) dopamine receptor [7]) [nM] | Ki [8] [nM] | Ki (D(3) dopamine receptor) [nM] | Activity [9] [%] | Ratio Ki (Homo sapiens [10]) | EC50 [11] [nM] | Ratio Ki (Homo sapiens [12]) | Ratio Ki (Homo sapiens [13]) | Compound | Ki [3] [nM] | Efficacy [14] [%]
– | – | 1500 | 2800 | 4500 | 26 | 4700 | 680 | 2200 | – | – | – | – | – | Oc1ccccc1N1CCN(Cc2cnn3ccccc23)CC1 | 44 | –
– | – | – | – | – | – | – | – | – | 65 | – | – | – | – | CCc1cc(Cl)c(OC)c(C(=O)NC[C@@H]2CCCN2CC)c1O | – | –
– | – | 24700 | 9900 | 6100 | 82 | 87000 | 12000 | 3400 | – | – | – | – | – | Oc1ccc(N2CCN(Cc3cnn4ccccc34)CC2)cc1 | 20 | –
– | – | – | – | – | 270 | – | 1700 | – | 78 | 1550 | – | 2410 | 2860 | Clc1ccc(N2CCN(Cc3cc4ccccn4n3)CC2)cc1 | 2.2 | <3
2.15 | – | – | – | – | – | – | – | – | – | – | – | – | – | [18F]CCOc1ccccc1N1CCN(Cc2cnn3ccccc23)CC1 | – | –
– | – | 5500 | 29000 | 30000 | 4100 | 50000 | 1400 | 15000 | – | 2310 | 9.1 | 1150 | 3850 | FCCOc1ccc(N2CCN(Cc3cc4ccccn4n3)CC2)cc1 | 13 | -37
– | – | – | – | – | 240 | – | 1400 | – | – | – | – | – | – | Clc1ccc(N2CCN(Cc3cnn4ccccc34)CC2)cc1 [FAUC 113] | 5.8 | 26
